LMPTP inh – blocks human LMPTP phosphatase; inhibition, % at 20 µM; P24666; 0.22% of 360,000 active; recombinant LMPTP-A, OMFP fluorogenic substrate, fluorescence intensity; AID 651560;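 active means compounds that cut the enzyme signal by at least half of the control window in the single-dose screen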;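 further: plate controls were DMSO wells with enzyme plus substrate for no effect and substrate without enzyme for full effect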
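Assay system: LMPTP-A phosphatase enzyme | Input: 0.625 nM enzyme | Also added: Fluorogenic phosphatase substrate OMFP at 400 µM final | Compound dosing: One test concentration per compound, 20 µM, with 3% DMSO overall | Schedule: 50 min enzyme reaction at room temperature, protected from light | Signal: Fluorescence intensity | Benchmarks: no-enzyme and uninhibited controls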
Rpn11 block – blocks the human proteasome subunit Rpn11. O00487. human 26S proteasome, Ub4-pepOG fluorescence polarization; 20S core pre-blocked with epoxomicin. inhibition, % at 20 µM. 0.59% of 360,000 active;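 active means inhibition at 20 µM, scaled to each plate's controls, above about 33%, limit read from the data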
STEP block – STEP (human) phosphatase inhibition. P54829. 0.25% of 360,000 active. recombinant STEP, OMFP fluorogenic substrate, fluorescence. inhibition, % at 20 µM. AID 588621;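 active means inhibition at 20 µM, scaled per plate between control wells, above about 37%, limit read from the data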;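 further: 0% = DMSO with enzyme and substrate and 100% = substrate only without enzyme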
Target sequence (P54829 whole entry, looked up): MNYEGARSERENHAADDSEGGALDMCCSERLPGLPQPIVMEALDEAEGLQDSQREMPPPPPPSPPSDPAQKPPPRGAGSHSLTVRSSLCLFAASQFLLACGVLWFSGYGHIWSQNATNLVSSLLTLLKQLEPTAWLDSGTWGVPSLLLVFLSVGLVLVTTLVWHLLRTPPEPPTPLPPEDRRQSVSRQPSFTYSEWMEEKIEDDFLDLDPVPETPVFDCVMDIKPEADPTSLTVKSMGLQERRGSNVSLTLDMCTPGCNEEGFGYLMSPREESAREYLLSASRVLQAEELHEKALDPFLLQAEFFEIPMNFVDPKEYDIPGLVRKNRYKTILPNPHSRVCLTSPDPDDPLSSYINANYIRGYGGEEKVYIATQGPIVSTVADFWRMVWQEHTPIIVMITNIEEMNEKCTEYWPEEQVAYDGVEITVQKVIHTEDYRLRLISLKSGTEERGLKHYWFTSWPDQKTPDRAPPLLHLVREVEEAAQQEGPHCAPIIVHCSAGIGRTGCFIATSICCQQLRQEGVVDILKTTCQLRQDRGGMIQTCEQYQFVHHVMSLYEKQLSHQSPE
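Material: STEP (striatal-enriched tyrosine phosphatase) enzyme, cell-free | Medium: 50 mM Bis-Tris pH 6.0 with 2.5 mM DTT and 0.005% Tween 20 | Read-out: Percent inhibition scaled to no-enzyme and uninhibited-enzyme controls, plate-pattern corrected | Signal: Fluorescence read at 480 nm ex / 540 nm em | Times: 20 min reaction, room temperature, in the dark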
DNMT1 inh – blocks human DNA methyltransferase DNMT1; AID 588458; DNMT1 molecular beacon, Hinp1I cleavage, fluorescence; 0.83% of 360,000 active; inhibition (reported as % activation of signal), % at 10 µM; in the data active means inhibition above about 50%
Scp1 inh – inhibitors of human Scp-1 phosphatase; Q9GZU7; Recombinant Scp1, phosphopeptide, malachite green phosphate absorbance; inhibition, % at 20 µM; 0.88% of 340,000 active; AID 493091;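 active means inhibition above about 50% at 20 µM, limit read from the data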;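 further: plate controls were DMSO wells with enzyme for no effect and wells lacking enzyme for full effect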
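assay system = SCP-1 phosphatase catalytic domain, residues 76-261 | buffer or medium = 50 mM Tris acetate pH 5.5, 0.005% Tween-20, 10 mM MgCl2 | incubation = enzyme reaction 45 min at room temperature, colour 5 min, stabilisation 30 min | signal = Phosphate-binding colour reagent, absorbance read at 630 nm | measure = % inhibition at 20 µM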
Scp1 confirm – Scp-1 (human) inhibition, single-dose confirmed | recombinant SCP-1 catalytic domain, phosphate release, malachite green absorbance | inhibition, % at 20 µM | 61% of 2,500 active | shares compounds with Scp1 inh;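 further: plate controls were DMSO with enzyme for no effect and buffer wells lacking enzyme for full effect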
MG interference – counter-screen for Scp-1 inhibitors: colorimetric interference. shares compounds with Scp1 inh. Colorimetric interference counterscreen, malachite green absorbance 630 nm. apparent inhibition (interference), % at 20 µM. 2,500 tested, under 10 active. AID 540313;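 further: compounds added after enzyme reaction finished so only phosphate colour detection is probed; plate controls were DMSO wells with completed Scp-1 reaction for no effect and substrate wells lacking enzyme for full effect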
Scp1 DSF – Scp-1 (human) binding by thermal shift | shares compounds with Scp1 inh | Recombinant SCP1, Sypro Orange thermal shift Tm | thermal shift relative to vanadate control, % at 40 µM | 25% of 1,500 active | AID 540329;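 active means substances whose mean melting-temperature shift, as a percentage of the reference inhibitor's shift, reaches about 5.3%, limit read from the data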;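 further: 0% = Tm of DMSO wells and 100% = Tm with sodium orthovanadate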
Active calls of the source: *; . = no result given. Most compounds without a hit are left out; they make up all but 2% or so of the library.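 How the source made its calls, unless noted: active means inhibition of at least 30% at 20 µM; inactive means the rest.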

SMILES	LMPTP inh	Rpn11 block	STEP block	DNMT1 inh	Scp1 inh	Scp1 confirm	MG interference	others
CC(=O)c1cccc(NC(=O)CCc2nnc3ccc(NCc4ccco4)nn23)c1	7	-9	5	8	59*	43*	-15	Scp1 DSF=2
O=C(CSc1ncn(-c2ccccc2)n1)Nc1nc2c(s1)CCCC2	4	4	7	36	79*	64*	-8	Scp1 DSF=-1
O=C(Cc1ccccc1)Nc1cccc(-c2nc3ncccc3o2)c1	1	-18	-1	-2	68*	5	-8
COc1ccccc1-c1cc2nc(-c3ccccc3)cc(N3CCN(C(=O)c4ccoc4)CC3)n2n1	5	9	4	-12	.	.	.
CCOC(=O)c1cnc2nc(NCc3ccc(OCc4ccccc4)cc3)[nH]n2c1=O	-1	0	4	1	71*	91*	0	Scp1 DSF=0
Nc1ncnc2c1ncn2[C@@H]1O[C@H](C(=O)N2CCN(Cc3ccccn3)CC2)[C@@H](O)[C@H]1O	-2	-4	-1	-5	.	.	.
CC1CCc2sc(C(=O)NN=C3CCC(c4ccccc4)CC3)cc2C1 (stereo unspecified)	1	0	-1	6	-7	.	.
COc1ccc(N2C(=O)c3ccccc3NC(=O)C2C(=O)NCCc2ccccc2F)cc1 (stereo unspecified)	0	.	.	.	.	.	.
O=C(Nc1ccccc1)N1CCC(C(=O)N2CCCC(C(F)(F)F)C2)CC1 (stereo unspecified)	1	-12	1	0	-2	.	.
O=Nc1ccc(NOC(=O)c2ccccc2Br)cc1	3	3	-2	13	-3	.	.
CCOC(=O)Cc1csc(NC(=O)Cc2ccc(Br)cc2)n1	0	-8	-1	-2	54*	-23	-19
N#CCNC1CC(=O)N(c2ccc(F)cc2)C1=O (stereo unspecified)	-1	-7	0	-1	0	.	.
Cc1csc(NC(=O)CCCNC(=O)c2ccc(Cl)cc2)n1	-1	1	-4	-3	-5	.	.
CCn1c(C)c2c([n+]1CC)CC(C)(C)CC2=O	-1	-3	-3	0	55*	75*	-11	Scp1 DSF=-20
O=C(CN1CCN(Cc2ccc(F)cc2Cl)C1=O)NCCc1ccccc1	-1	-8	-1	7	50*	6	-11
C[C@]12CCC3C(CC=C4C[C@@H](O)CC[C@@]43C)C1CCC2[C@]1(C)CCC(=O)O1 (stereo partly specified)	-1	6	-3	-1	58*	-2	-12
CC(Sc1nnc(-c2ccco2)n1C)C(=O)N1C(C)CCCC1C (stereo unspecified)	-1	-1	3	4	-7	.	.
CC1CC(C)(C)CC2(C1)NC(=O)N(CC(=O)Nc1cc(C(F)(F)F)ccc1N1CCCCC1)C2=O (stereo unspecified)	-16	0	-1	-26	-5	.	.
O=C(Nc1cccnc1Cl)c1ccc(=O)oc1	0	9	1	35	53*	43*	-4	Scp1 DSF=6.5*
COc1ccccc1-c1sc2cc3c(cc2c1C#CC1(O)CCCCC1)OCO3	2	4	-2	-23	56*	-14	-20
O=C(OC1CCOC1=O)c1ccc(Cl)c(S(=O)(=O)N2CCOCC2)c1 (stereo unspecified)	5	-8	15	25	53*	27	-19
Cc1cc(O)c(N=Nc2ccc(C(=O)O)cc2)cc1C	1	2	0	5	-2	.	.
Nc1nc(SCc2ccccc2)c2ncn(CCO)c2n1	1	-5	-1	-1	4	.	.
O=C(O)c1ccc2c(c1)C(=O)N([C@H](Cc1cccc3ccccc13)C(=O)O)C2=O	-2	-4	0	2	.	.	.
O=C(O)CNC(=O)CC1S/C(=N/N=C2/NC(=O)CS2)NC1=O (stereo unspecified)	0	14	1	2	72*	69*	-2	Scp1 DSF=-13
SMILES	LMPTP inh	Rpn11 block	STEP block	DNMT1 inh	Scp1 inh	Scp1 confirm	MG interference	others
COc1cc(/C=C2\CCCc3c2nc2ccccc2c3C(=O)O)cc(Br)c1O	-7	-2	3	0	-8	.	.
Cc1[nH]c2ccc(C(=O)OCC(=O)Nc3cccc(S(N)(=O)=O)c3)cc2c1C	1	2	1	-19	-5	.	.
Nc1ccc(-c2ccc(N)c(C(=O)O)c2)cc1C(=O)O	1	7	1	19	55*	-5	-16
CN(Cc1ccccc1)C(=O)c1ncn(C)c1C(=O)N(C)Cc1ccccc1	0	3	-3	11	93*	85*	-17	Scp1 DSF=-3
O=C(CSc1ccccc1F)NC(=O)NCc1ccco1	0	-4	2	9	25	.	.
CN1CCN(C(=O)c2cccc3c(-c4ccc(F)c(F)c4)coc23)CC1	-3	-11	3	2	.	.	.
CCc1cccc(C)c1NC(=O)CN(C)C1=NS(=O)(=O)c2ccccc21	-2	-3	0	3	-9	.	.
C[C@H]1CN([C@@H](C)CO)S(=O)(=O)c2ccc(Br)cc2O[C@H]1CN(C)C(=O)Cc1ccncc1	0	-11	-3	4	.	.	.
O=C(N/N=C/c1ccc2c(c1)OCO2)c1ccc(COCC(F)(F)C(F)F)cc1	25	42*	9	7	72*	77*	-11	Scp1 DSF=-12
COc1ccc(C(=O)c2[nH]c(N)c(C(=O)NCCc3c[nH]c4ccccc34)c2-c2ccccc2Br)cc1	3	.	.	.	.	.	.
CC(=O)c1ccc(OC(=O)CCc2ccccc2)cc1	3	2	1	4	-18	.	.
Nc1ccc2cccc(O)c2c1	17	-18	2	49	56*	54*	-7	Scp1 DSF=13*
Cc1c(Cl)cccc1NC(=O)CN1CCN(CCN=CC2=C(O)CC(c3ccccc3)CC2=O)CC1 (stereo unspecified)	-1	6	-2	-3	-1	.	.
CC1=NNC(=O)C1CCC(=O)N/N=C/c1ccccc1 (stereo unspecified)	0	4	1	-1	-13	.	.
O=C(N/N=C/c1ccc([N+](=O)[O-])cc1)c1cccs1	5	2	26	-1	60*	53*	-20	Scp1 DSF=4
CN(C)/C=C1\N=C(c2cccs2)OC1=O	-2	3	-4	5	-4	.	.
COc1cccc(CNc2nc(NC(C)C)nc3ccsc23)c1	41	-9	3	-1	.	.	.
